# Test results reported in ChEMBL document CHEMBL2176900, “Design and synthesis of a novel series of bicyclic heterocycles as potent γ-secretase modulators” (J Med Chem, 2012).
# Experiments:
# [1] = test system: Rattus norvegicus; test: Antialzheimer activity in Sprague-Dawley rat assessed as amyloid beta 38 level in CSF at 10 mg/kg, po at 4 hrs by ELISA relative to control; format: functional
# Method in brief: (§1)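 Male Sprague-Dawley rats (180-220 g), fasted overnight, were given 10 mg/kg by gastric intubation as a 5 mg/mL suspension in 0.5% methocellulose. At 2, 4, 7 and 25 h, 50 μL CSF was taken from the cisterna magna under isoflurane, then brain was collected. Aβ37/38/40/42 were measured by MesoScale Discovery sandwich immunoassays. Results are mean % change versus T = 0 h, n = 5.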
# [2] = test system: Rattus norvegicus; test: Antialzheimer activity in Sprague-Dawley rat assessed as amyloid beta 38 level in brain at 10 mg/kg, po at 4 hrs by ELISA relative to control; format: functional; method in brief: as §1
# [3] = test system: Rattus norvegicus; test: Antialzheimer activity in Sprague-Dawley rat assessed as amyloid beta 37 level in CSF at 10 mg/kg, po at 7 hrs by ELISA relative to control; format: functional; method in brief: as §1
# [4] = test system: Rattus norvegicus; test: Antialzheimer activity in Sprague-Dawley rat assessed as amyloid beta 37 level in brain at 10 mg/kg, po at 7 hrs by ELISA relative to control; format: functional; method in brief: as §1
# [5] = Plasma concentration in CD1 mouse at 30 mg/kg, po at 24 hrs by LC-MS/MS analysis; format: ADME, organism-based; parameters: dose 30 mg/kg, route oral
# Method in brief: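 Mice received a single 10 or 30 mg/kg oral dose. Plasma was sampled at several time points up to 48 h, with EDTA plasma obtained by centrifugation at 1900g, 10 min, 4 °C. Compound was quantified by LC-MS/MS, n = 4.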
# [6] = Plasma concentration in CD1 mouse at 10 mg/kg, po at 4 hrs by LC-MS/MS analysis; format: ADME, organism-based; parameters: dose 10 mg/kg, route oral
# [7] = test system: Mus musculus; test: Inhibition of gamma-secretase in CD1 mouse assessed as total amyloid beta level in brain at 10 mg/kg, po at 24 hrs by ELISA relative to control; format: functional; parameters: scale not given: the % may be the effect or the level left
# Method in brief: (§2)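 Fasted male CD1 SPF mice were dosed orally at 10 or 30 mg/kg in 20% Captisol. Right hemisphere was homogenized in 0.4% DEA/50 mM NaCl and the high-speed supernatant neutralized. Aβtotal ELISA used N-terminal JRF/rAβ/2 capture, biotinylated 4G8 and streptavidin-peroxidase, then a fluorogenic substrate (ex 320/em 420 nm). Standards spanned 10000–0.3 pg/mL. Values are % change vs T = 0 h, n = 4.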
# [8] = test system: Mus musculus; test: Inhibition of gamma-secretase in CD1 mouse assessed as total amyloid beta level in brain at 30 mg/kg, po at 8 hrs by ELISA relative to control; format: functional; parameters: scale not given: the % may be the effect or the level left; method in brief: as §2
# [9] = test system: Mus musculus; test: Inhibition of gamma-secretase in CD1 mouse assessed as total amyloid beta level in brain at 30 mg/kg, po at 4 hrs by ELISA relative to control; format: functional; parameters: scale not given: the % may be the effect or the level left; method in brief: as §2
# [10] = test system: Mus musculus; test: Inhibition of gamma-secretase in CD1 mouse assessed as total amyloid beta level in brain at 10 mg/kg, po at 4 hrs by ELISA relative to control; format: functional; parameters: scale not given: the % may be the effect or the level left; method in brief: as §2
# [11] = test system: Mus musculus; test: Antialzheimer activity in CD1 mouse assessed as amyloid beta 38 level in brain at 10 mg/kg, po at 8 hrs by ELISA relative to control; format: functional
# Method in brief: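 Male CD1 SPF mice, fasted overnight, got a single oral dose of 10 or 30 mg/kg. At each time point the right brain hemisphere was homogenized in 0.4% DEA/50 mM NaCl with protease inhibitors and spun at 221300g for 50 min. The supernatant was neutralized with Tris-HCl pH 6.8. Aβ38 or Aβ42 was read by sandwich ELISA with a fluorogenic peroxidase substrate (ex 320/em 420 nm). Results are mean % change versus T = 0 h, n = 4.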
# [12] = test system: MDR1; test: Apparent permeability from basal to apical side of pig LLCPK1 cells expressing MDR1; format: ADME, cell-based, Sus scrofa; settings: LLC-PK1
# [13] = Thermodynamic solubility in fasted state simulated intestinal fluid; format: physicochemical; settings: read-out: Therm_solubility
# Method in brief: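 Thermodynamic solubility was measured in pH 4.0 and pH 7.4 buffers, 0.01 N HCl, and fasted-state and fed-state simulated intestinal fluids (FaSSIF, FeSSIF). Results are in […].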
# [14] = molecular target: Cytochrome P450 3A4 (Homo sapiens, UniProt P08684); test: Inhibition of CYP3A4 in human liver microsomes using midazolam as substrate; format: ADME, Microsome
# [15] = molecular target: Gamma-secretase; test: Modulation of gamma-secretase in human SK-N-BE(2) cells expressing wild type APP 695 assessed as reduction in amyloid beta 42 level after overnight incubation by sandwich immunoassay; format: cell-based
# Method in brief: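 SK-N-BE(2) cells carrying wild-type APP695, plated at 10⁴ cells/well in Ultraculture with glutamine, NEAA, penicillin/streptomycin plus test compound at a range of concentrations. Incubated overnight at 37 °C, 5% CO₂. Supernatant Aβ42 measured by AlphaLisa sandwich immunoassay (JRF/cAβ42/26 capture, biotinylated JRF/AβN/25). IC50 derived from % of maximal Aβ42 without compound. Mean of at least three determinations.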
# [16] = test system: Liver microsomes; test: Drug metabolism in human liver microsome assessed as reactive metabolite formation by cyanide-trapping assay; format: ADME
# [17] = test system: Brain; test: Drug uptake in CD1 mouse brain at 30 mg/kg, po at 48 hrs by LC-MS/MS analysis; format: ADME, organism-based; parameters: dose 30 mg/kg, route oral; settings: in vivo, BLD = below limit of detection
# Method in brief: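 Overnight-fasted male CD1 mice received one oral dose (10 or 30 mg/kg) in 20% Captisol. After sacrifice, the left brain hemisphere was stored at −18 °C. Compound level was quantified by a qualified LC-MS/MS method, alongside EDTA plasma spun at 1900g, 4 °C. n = 4 per time point.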
# [18] = test system: Mus musculus; test: Antialzheimer activity in CD1 mouse assessed as amyloid beta 42 level in brain at 30 mg/kg, po at 48 hrs by ELISA relative to control; format: functional
# Method in brief: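 Male CD1 mice, fasted overnight, received a single 10 or 30 mg/kg oral dose. Brain was sampled at an added 48 h time point. The DEA-soluble brain fraction was neutralized and Aβ42 was measured by sandwich ELISA with fluorogenic read-out. Values are % versus vehicle.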
# [19] = Drug uptake in Sprague-Dawley rat brain at 10 mg/kg, po at 4 hrs by LC-MS/MS analysis; format: ADME, organism-based; parameters: dose 10 mg/kg, route oral; settings: read-out: Drug uptake
# Method in brief: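 Overnight-fasted male Sprague–Dawley rats (180–220 g) were dosed 10 mg/kg by gastric intubation of a 5 mg/mL suspension in 0.5% methocellulose. Rats were anesthetized with isoflurane, CSF was taken from the cisterna magna, then they were decapitated. Brain compound levels were measured as in the mouse assay. n = 5.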
# [20] = Plasma concentration in Sprague-Dawley rat at 10 mg/kg, po at 4 hrs by LC-MS/MS analysis; format: ADME, organism-based; parameters: dose 10 mg/kg, route oral
# Method in brief: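 Overnight-fasted male Sprague-Dawley rats (180–220 g) were given 10 mg/kg by gastric intubation of a 5 mg/mL suspension in 0.5% methocellulose. Blood was collected after decapitation at 2, 4, 7 and 25 h under isoflurane anaesthesia. Plasma compound was measured as in the mouse assay, n = 5.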
# [21] = test system: Rattus norvegicus; test: Antialzheimer activity in Sprague-Dawley rat assessed as amyloid beta 42 level in brain at 10 mg/kg, po at 4 hrs by ELISA relative to control; format: functional; method in brief: as §1
# [22] = test system: Canis familiaris; test: Antialzheimer activity in beagle dog assessed as amyloid beta 38 level in cerebrospinal fluid at 20 mg/kg, po at 24 hrs by ELISA relative to control
# Chain of Cytochrome P450 3A4 (P08684 whole entry): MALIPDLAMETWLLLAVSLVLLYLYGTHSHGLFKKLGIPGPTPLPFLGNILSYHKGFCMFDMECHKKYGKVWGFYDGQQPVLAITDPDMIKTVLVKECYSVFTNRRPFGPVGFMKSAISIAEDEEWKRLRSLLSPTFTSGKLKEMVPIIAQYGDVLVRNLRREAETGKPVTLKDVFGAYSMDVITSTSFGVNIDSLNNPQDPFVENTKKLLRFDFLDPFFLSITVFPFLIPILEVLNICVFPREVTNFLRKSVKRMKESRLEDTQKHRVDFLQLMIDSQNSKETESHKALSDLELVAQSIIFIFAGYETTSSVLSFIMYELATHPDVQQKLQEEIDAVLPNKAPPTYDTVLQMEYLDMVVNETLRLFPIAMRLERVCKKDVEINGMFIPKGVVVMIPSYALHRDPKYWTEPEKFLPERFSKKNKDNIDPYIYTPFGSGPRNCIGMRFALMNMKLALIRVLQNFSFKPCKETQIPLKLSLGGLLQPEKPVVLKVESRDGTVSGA
structure (smiles),measurement,setting,value
COc1nc(Nc2cccc3c2nc(-c2ccc(F)cc2)n3C)ccc1-n1cnc(C)c1,Activity,[1],179%
same,Activity,[2],114%
same,Activity,[3],929%
same,Activity,[4],620%
same,concentration at 24 h,[5],0.31 µM
same,concentration at 4 h,[6],5.3 µM
same,Activity,[7],94%
same,Activity,[8],83%
same,Activity,[9],98%
same,Activity,[10],94%
same,Activity,[11],124%
same,Papp B→A,[12],4 ×10⁻⁶ cm/s
same,solubility thermodynamic,[13],3 µg/mL
same,IC50,[14],8.7 µM
same,IC50,[15],0.016 µM
same,Drug metabolism,[16],Not Active
same,Drug uptake,[17],BLD
same,Activity,[18],101%
same,concentration at 4 h,[19],2.2 µM
same,concentration at 4 h,[20],4.4 µM
same,Activity,[21],64%
same,Activity,[22],114%
